# Screens as filed in PubChem.
# Tn7 DDE FP: DD(E)-Tn7 binding inhibition, primary FP screen; P02675; FP displacement of FITC-Tn7 peptide from fibrin DD(E); 0% = median of compound wells per plate; inhibition, % at 8.3 µM; 0.13% of 370,000 active; AID 720508;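 active = inhibition above the mean of compounds falling within the control limits plus 3 SD of them, cut at about 14% in these data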
#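 Test system: human clot-derived fibrin DD(E) complex / Quantity: 2 µM final DD(E) protein / Incubation: 10 min plus 3 h, room temperature / Measured by: fluorescence polarization / Benchmarks: high control of 10 µM Aha-Tn7 peptide / Replicates: singlicate testing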
# GRK2 inh: inhibitors of human GRK2 displacing RNA aptamer. inhibition of aptamer binding, % at 10 µM. P25098. bead flow cytometry, FAM-aptamer displacement from GRK2. 0.59% of 330,000 active. AID 488847;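 active = inhibition of aptamer binding above 40%, roughly 3 SD of noise, on plates passing a quality check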;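 note: median bead fluorescence of bound FAM aptamer so fluorescent compounds give negative values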
# Target sequence (P25098 whole entry, looked up): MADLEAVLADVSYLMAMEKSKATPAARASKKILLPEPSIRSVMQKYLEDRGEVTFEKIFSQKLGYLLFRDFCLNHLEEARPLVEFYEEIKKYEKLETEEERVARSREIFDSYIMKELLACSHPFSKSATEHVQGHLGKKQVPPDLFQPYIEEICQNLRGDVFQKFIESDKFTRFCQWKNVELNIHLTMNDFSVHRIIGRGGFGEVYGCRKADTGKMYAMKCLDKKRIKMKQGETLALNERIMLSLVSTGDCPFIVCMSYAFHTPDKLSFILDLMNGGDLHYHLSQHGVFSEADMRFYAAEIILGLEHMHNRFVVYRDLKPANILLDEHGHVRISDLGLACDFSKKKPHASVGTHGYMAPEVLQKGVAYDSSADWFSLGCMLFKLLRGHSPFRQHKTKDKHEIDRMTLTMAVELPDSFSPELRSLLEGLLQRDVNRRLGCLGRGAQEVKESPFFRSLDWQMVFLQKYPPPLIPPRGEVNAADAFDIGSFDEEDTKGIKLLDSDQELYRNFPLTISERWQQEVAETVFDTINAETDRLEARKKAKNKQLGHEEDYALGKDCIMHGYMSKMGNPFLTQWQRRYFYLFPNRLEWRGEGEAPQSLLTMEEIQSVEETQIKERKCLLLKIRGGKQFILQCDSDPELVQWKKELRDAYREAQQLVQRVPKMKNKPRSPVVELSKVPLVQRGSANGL
# ARNT TACC3 PPI: disruptors of human ARNT/TACC3 interaction; Q9Y6A5; AlphaScreen His-ARNT PAS-B/GST-TACC3 binding, luminescence; TACC3 fragment carries E629A point mutation; inhibition, % at 9.99 µM; 0.66% of 390,000 active;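 active = mean inhibition of replicates at least 50% and at least half of replicates each reaching 50%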
# CAL PDZ FP-1: blocks peptide binding to human CAL PDZ domain. 0.02% of 330,000 active. Q9HD26. AID 504414. inhibition, % at 20 µM. purified CAL PDZ, TMR-peptide fluorescence polarization, 1 h;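 active = highest replicate inhibition of at least 40%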
#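 Material: tagged CAL PDZ domain; buffer or medium: 25 mM sodium phosphate pH 7.4, 150 mM NaCl, TCEP, IgG, Thesit; compound dosing: single point, 20 µM; schedule: 1 h incubation at room temperature before polarization reading; measured by: FP readout, S and P plane fluorescence; read-out basis: percent inhibition from loss of millipolarization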
# DDE Tn6 FP inh: disrupts Tn6 cyclic peptide binding to fibrin D-Dimer-E complex; Fibrin DD(E) TRITC-Tn6 fluorescence polarization displacement; inhibition, % at 8.3 µM; 0.21% of 370,000 active; AID 720509;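 active = inhibition above a per-campaign cutoff: mean of compounds within control limits plus 3 SD, cut at about 15% in these data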
# CAL PDZ FP-2: CAL PDZ (human) peptide binding inhibition. 0.92% of 300,000 active. AID 602252. inhibition, % at 24.9 µM. purified CAL PDZ, TMR-peptide fluorescence polarization, 1 h;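 active = mean inhibition of at least 30% with at least half of replicates also reaching 30%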
# GRK2 inh confirm: confirmation of human GRK2 inhibitors displacing RNA aptamer | shares compounds with GRK2 inh | AID 504451 | bead-bound GRK2, FAM-aptamer displacement, flow cytometry | 4% of 2,000 active | aptamer displacement, % at 10 µM;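 active = aptamer displacement above 40%, near three times the noise of non-fluorescent compounds, on plates passing quality checks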;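 note: negative values mostly reflect intrinsic compound fluorescence rather than true enhancement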
# Aptamer quench SP: aptamer fluorescence quenching in GRK2 counter-screen; shares compounds with GRK2 inh; Carboxyfluorescein RNA aptamer on beads, flow cytometry quenching; stronger effect = lower value; fluorescence response (% of DMSO), % at 10 µM; 2,000 tested, under 10 active;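 active = compounds that quench the bead-bound fluorescent RNA probe, cutting fluorescence to under half of the solvent control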;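 note: counterscreen run without GRK2 so only probe quenching by compound is measured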
# GRK2 confirm 2: confirmation of human GRK2 inhibitors binding RNA aptamer site; shares compounds with GRK2 inh; bead-bound GRK2, FAM-aptamer displacement, flow cytometry; inhibition of aptamer binding, % at 10 µM; 360 tested, under 10 active;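 active = inhibition of aptamer binding above 40%, about triple the noise seen with nonglowing compounds, on plates passing quality control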;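 note: negative values mostly come from compounds that fluoresce themselves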
# FAM quench CP2: aptamer fluorescence quenching in GRK2 counter-screen; shares compounds with GRK2 inh; carboxyfluorescein RNA aptamer beads, flow cytometry quenching; stronger effect = lower value; fluorescence response vs DMSO, % at 10 µM; 360 tested, under 10 active; AID 588494;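 active = response vs DMSO under 50%, meaning signal dropped by over half, treated as fluorescence quencher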;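 note: labelled aptamer on streptavidin beads without GRK2 as a quench counter-screen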
# Numbers stand for hits; i = inactive; nt = not tested or not shown. Rows were chosen to be rich in hits. Some 1.8% of all compounds tested hit in one or more screens of this group.
SMILES,Tn7 DDE FP,GRK2 inh,ARNT TACC3 PPI,CAL PDZ FP-1,DDE Tn6 FP inh,CAL PDZ FP-2,GRK2 inh confirm,Aptamer quench SP,others
C[C@@H]1CN([C@H](C)CO)S(=O)(=O)c2ccc(-c3cncnc3)cc2O[C@@H]1CN(C)C(=O)NC1CCCC1,nt,nt,i,nt,nt,nt,nt,nt,
CC(=O)Nc1sc(N/N=C\c2ccc(O)cc2)nc1-c1cccs1,i,81.0,i,i,i,i,i,i,
Cc1c(NS(=O)(=O)c2ccc(F)cc2)c(=O)n(-c2ccccc2)n1C,i,i,i,i,i,nt,nt,nt,
C[C@@H]1CCCCO[C@@H](CN(C)Cc2ccc(C(=O)O)cc2)[C@@H](C)CN([C@@H](C)CO)C(=O)c2cc(NS(=O)(=O)c3ccc(Cl)cc3)ccc2O1,nt,nt,i,nt,nt,nt,nt,nt,
O=C(N/N=C/c1cc(Br)cc(Br)c1O)c1cccc(S(=O)(=O)N2CCOCC2)c1,i,i,i,i,i,i,nt,nt,
CCCOP(=O)(OCCC)C(NC(=O)C(C)(C)C)c1ccccc1 (stereo not drawn),i,i,nt,i,i,i,nt,nt,
CSc1nc2sc3c(c2c(=O)n1C)CCCC3,i,i,i,i,i,i,nt,nt,
C[C@H](CO)N1C[C@H](C)[C@H](CN(C)Cc2ccc(Cl)c(Cl)c2)Oc2ccc(NC(=O)C3CCCCC3)cc2C1=O,nt,nt,i,nt,nt,nt,nt,nt,
C[C@H](NC(=O)C[C@H]1C=C[C@H](NC(=O)CN2CCOCC2)[C@H](CO)O1)c1ccccc1,nt,nt,i,nt,nt,nt,nt,nt,
N#C/C(=C\c1ccc(O)c(O)c1)C(=O)c1ccc(O)c(O)c1,i,54,i,i,i,i,i,i,
O=C(C[C@@H]1C[C@H]2c3cc(NC(=O)NC4CCCCC4)ccc3O[C@H]2[C@@H](CO)O1)NCc1ccccc1,nt,nt,i,nt,nt,nt,nt,nt,
Oc1ccc(C[C@H]2CNCCN2CCc2cc(C(F)(F)F)cc(C(F)(F)F)c2)cc1,i,44,i,i,i,i,nt,nt,GRK2 confirm 2=i;FAM quench CP2=i
C[C@H](CO)N1C[C@H](C)[C@H](CN(C)S(=O)(=O)c2ccc(Cl)cc2)Oc2c(NC(=O)C3CCCCC3)cccc2C1=O,nt,nt,i,nt,nt,nt,nt,nt,
C=CCNc1ccc2c(c1)OC[C@@H](CC(C)C)NS2(=O)=O,i,nt,nt,nt,i,nt,nt,nt,
O=C(O)c1cccc(-n2cccc2/C=N/O)c1,i,54,i,i,i,i,i,i,GRK2 confirm 2=i;FAM quench CP2=i
COc1ccc(-c2cc(C(=O)Nc3cccc(C(C)=O)c3)no2)cc1,i,i,i,i,i,nt,i,i,
OCCC1CN(Cc2cccc3c2OCO3)CCN1C1CCCCC1 (stereo not drawn),i,99,nt,i,i,i,i,i,
O=C(N/N=C/c1ccc([N+](=O)[O-])o1)C1CC1,i,83.0,i,i,i,i,i,i,
COc1ccc2cc(C(=O)Nc3ccccc3)sc(=O)c2c1OC,i,i,i,i,i,i,nt,nt,
CCC(C(=O)NCC1CCCO1)N(Cc1ccc(F)cc1)C(=O)CNS(=O)(=O)c1ccccc1 (stereo not drawn),i,78.0,i,i,i,i,i,i,
O=C(NCc1ccccc1F)C1CCCN(S(=O)(=O)c2ccc(-n3cnnn3)cc2)C1 (stereo not drawn),i,i,i,i,i,i,i,i,
Cn1c(SCc2cccc([N+](=O)[O-])c2)nc2ccccc2c1=O,i,47,i,i,i,i,i,i,
C=CCN(CC=C)C(=O)c1ccc2nc(Cc3ccc(OC)c(OC)c3)oc2c1,i,41,i,i,i,i,i,i,
NC(=O)NC(=O)CC1S/C(=N/N=C/c2ccccc2)NC1=O (stereo not drawn),i,i,i,i,i,i,nt,nt,
Cc1c(Cl)cccc1NS(=O)(=O)c1ccc2c(c1)C1C=CCC1C(c1ccc(C(=O)O)cc1)N2 (stereo not drawn),nt,52.0,i,i,nt,i,i,i,
SMILES,Tn7 DDE FP,GRK2 inh,ARNT TACC3 PPI,CAL PDZ FP-1,DDE Tn6 FP inh,CAL PDZ FP-2,GRK2 inh confirm,Aptamer quench SP,others
C[N+](=O)C1C(=O)Nc2ccccc21 (stereo not drawn),i,nt,nt,nt,i,nt,nt,nt,
O=C(Nc1ccc(F)cc1)N1CCN(c2ncccn2)CC1,i,94.0,i,i,i,i,i,i,
CSc1nc(C)c(C(=O)C[n+]2ccccc2)cc1C#N,i,94,i,i,i,i,i,i,
CCCCN(CC)S(=O)(=O)c1ccc(C(=O)Nc2nnc(COC)o2)cc1,nt,i,i,i,nt,i,nt,nt,
CCN(CC)CCCNC(=O)CNC(=O)c1nn(-c2ccc(OC)c(OC)c2)c(=O)c2ccccc12,i,i,i,i,i,i,nt,nt,
CCC(COC(=O)c1ccccc1)Oc1cc(NCc2ccccc2)c2ncn(C(C)C)c2c1 (stereo not drawn),i,i,i,i,i,i,nt,nt,
COc1cc(OC)cc(-c2cc3cc4c(cc3cn2)OCO4)c1,nt,i,i,i,nt,i,nt,nt,
COc1ccc(NC(=O)CCS(=O)(=O)c2cccc3nonc23)cc1,i,i,i,i,i,i,nt,nt,
Cc1oc(C(=O)O)cc1COc1ccc2c3c(c(=O)oc2c1C)CCC3,i,73.0,i,i,i,i,i,i,
COc1ccccc1N1CCN(Cc2ccc(OC)c(OC)c2OC)CC1,i,i,i,i,i,i,nt,nt,
C[C@H](CO)N1C[C@H](C)[C@@H](CN(C)C(=O)Nc2ccc(F)cc2)Oc2cc(/C=C/c3ccccc3)ccc2S1(=O)=O,nt,nt,i,nt,nt,nt,nt,nt,
CCOC(=O)C1=C(C)Nc2nc(SCc3cccnc3)nn2C1c1ccc(OC)cc1 (stereo not drawn),i,55.0,i,i,i,nt,i,i,
COc1ccc2cc3cc(C(=O)N4CCN(c5ccccn5)CC4)oc3nc2c1,i,57,i,i,i,i,i,i,
Cn1c(SCC(=O)N2CC(=O)Nc3ccccc32)nnc1C(F)(F)F,i,nt,i,i,i,i,nt,nt,
Cc1ccc(C(=O)NCCCNCCCNC(=O)c2ccc(C)nc2)cn1,i,45,i,i,i,i,i,i,
CO[C@@H]1CN(C)C(=O)c2ccc(NC(=O)c3ccccc3F)cc2OC[C@H](C)N(C(C)=O)C[C@@H]1C,nt,nt,i,nt,nt,nt,nt,nt,
CN1CCN(S(=O)(=O)c2ccc(NC(=O)C(C)(C)C)cc2)CC1,i,81,i,i,i,nt,i,i,
CC(C)=NN1C(c2nonc2N)=NOC1(C)C,i,i,nt,nt,i,nt,i,i,
